Experimental data as given in PubChem BioAssay.
Inconclusive results are not listed.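 Rule for the calls, unless noted: active = RAM network inhibition above 8.4% in each of two replicates, 3 SD over the compound average; inconclusive = above 8.4% inhibition in only one replicate; inactive = 8.4% inhibition or less in each replicate.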

Legend:
[1] = OD615 S. cerevisiae growth inhibition, permissive medium, pilot counter-assay, permissive growth control for S. cerevisiae lifespan shortening project (AID 705;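 active = growth inhibition above 25% in both replicates, a cutoff set 3 SD above the mean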); conditions: OD615, 24 h, at 10 µM, stronger effect = higher value
Procedure, shortened: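 System: engineered DeaD yeast; Medium: permissive raffinose/galactose medium; Compound dosing: 10 µM single dose, 0.25% DMSO; Incubation: 4 h cell pre-growth, 24 h exposure at 30 °C; Technique: OD at 615 nm; Evaluation: growth inhibition from lowered OD615 after 24 h.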

[2] = Restrictive medium S. cerevisiae growth inhibition, OD615, pilot screen of yeast lifespan reduction project, restrictive growth control (AID 706;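 active = growth inhibition above a set limit, 3 SD over mean compound inhibition, in both replicates, cut at about 43% in these data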;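 note: modified DeaD lifespan yeast strain shifted to restrictive glucose medium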); conditions: OD615, 48 h, at 10 µM, stronger effect = higher value
Procedure, shortened: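 Material: modified S. cerevisiae; buffer or medium: CSMM-D glucose medium; doses: one concentration, 10 µM final, 0.25% DMSO; incubation: 48 h compound exposure at 30 °C; detection: optical density at 615 nm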

[3] = viability gain of MRP-1-high H69AR cells under doxorubicin, pilot screen, MRP-1 activator project, CellTiter-Glo, duplicate (AID 807;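 active = viability increase at or above a cutoff of the median across tested compounds plus 3 SD, cut at about 8.5% in these data, passing the limit was not always enough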;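 note: compound pretreatment 18-22 h then 72 h combined with doxorubicin; 0% = doxorubicin alone and 100% = vehicle without doxorubicin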); conditions: H69AR viability with doxorubicin, CellTiter-Glo luminescence; at 10 µM; stronger effect = higher value
[4] = growth suppression of beta-catenin knockout HCT116, pilot screen, human colon tumor cells (AID 823;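 active = cell viability at or below a set limit in both duplicate runs, the limit being the all-compound median minus 4 SD, cut at about 23% in these data, passing the limit was not always enough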;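 note: 0% = wells killed by 20 µM Hyamine and 100% = untreated DMSO cell wells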); conditions: CellTiter-Glo, 60 h, at 10 µM, stronger effect = lower value
[5] = inhibitors of the yeast RAM network, pilot screen, dse1pr::URA3 reporter, 5-FOA selection (AID 869;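 active = inhibition over a set limit, the all-compound mean plus 3 SD, in both replicate runs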;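 note: 0% = DMSO wells with no growth and 100% = 10 µM 1-NA-PP1 with full growth; RAM network block rescues cells from 5-FOA so hits raise OD615 growth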); conditions: S. cerevisiae dse1pr::URA3 5-FOA growth, OD615, 2 d; at 10 µM; stronger effect = higher value; strain carries analog-sensitive mutant Cbk1 kinase
[6] = RAM signaling pathway blockade in yeast – S. cerevisiae, Pdr1DBD-CYC8 efflux-inhibited sensitized strain, primary screen (AID 1298);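 note: 0% = DMSO untreated cells without growth and 100% = 10 µM 1-NA-PP1 full growth; higher means more yeast growth rescued from 5-FOA killing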; conditions: S. cerevisiae cbk1-as DSE1-URA3 strain, 5-FOA growth OD615, 2 d; at 50 µM; stronger effect = higher value
[7] = growth suppression of PTEN-deleted HCT116, pilot screen, cell-based, HCT116 clonal line, CellTiter-Glo (AID 824;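 active = viability at or below 27.92% in each of two runs, the all-compound median minus 4 SD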;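 note: 0% = 20 µM Hyamine control and 100% = vehicle cell control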); conditions: 60 h, at 10 µM, stronger effect = lower value

CC1CCC(NC(=O)Cn2c(=O)[nH]c3ccsc3c2=O)CC1 (stereo not drawn)
inactive: growth inhibition [1] -13.7% | growth inhibition [2] -3.85% | viability increase [3] 1.29% | viability [4] 99.5% | inhibition [5] 2.09% | RAM network inhibition [6] 4.16%

CCOC(=O)N1CCC(NC(=O)C(NC(=O)C2CCCCC2)C(C)C)CC1 (stereo not drawn)
inactive: growth inhibition [1] -6.95% | growth inhibition [2] -2.83% | viability increase [3] -1.25% | viability [4] 93% | inhibition [5] 2% | RAM network inhibition [6] 6.39%

COc1ccc(S(=O)(=O)Nc2ccc(S(=O)(=O)N3CCOCC3)cc2)cc1
inactive: growth inhibition [1] -3.87% | growth inhibition [2] -1.83% | viability increase [3] -1.49% | viability [7] 101% | inhibition [5] 1.18% | RAM network inhibition [6] 2.87%

CCN(CC)S(=O)(=O)c1ccc2oc(C(=O)NCc3ccc(F)cc3)c(C)c2c1
inactive: growth inhibition [1] -10.9% | growth inhibition [2] 12.4% | viability increase [3] -6.59% | viability [7] 60.6% | inhibition [5] 1.37% | RAM network inhibition [6] 7.7%

COc1cc(OC)cc(C(=O)Nc2cccc(C(C)=O)c2)c1
inactive: growth inhibition [1] -6.17% | growth inhibition [2] -2.38% | viability increase [3] -2.42% | viability [7] 89.9% | inhibition [5] 1.7% | RAM network inhibition [6] 1.49%

Cc1c(C(=O)NCc2ccccn2)oc2ccc(S(=O)(=O)N3CCOCC3)cc12
inactive: growth inhibition [1] -0.375% | growth inhibition [2] -7.32% | viability increase [3] -3.28% | viability [7] 94.4% | inhibition [5] 1.13% | RAM network inhibition [6] 0.56%

C=CCn1c(SC(CCO)C(=O)NCc2ccco2)nc2sc3c(c2c1=O)CCC3 (stereo not drawn)
inactive: growth inhibition [1] -8.84% | growth inhibition [2] 0.375% | viability increase [3] -5.67% | viability [7] 84.7% | inhibition [5] 1.2% | RAM network inhibition [6] 5.12%

Cc1ccc2nc(NC(=O)c3cccs3)sc2c1
inactive: growth inhibition [1] -2.67% | growth inhibition [2] 10.6% | viability increase [3] -4.54% | viability [7] 69.2% | inhibition [5] 1.29% | RAM network inhibition [6] 4.15%

CC1Cc2ccccc2N1Cc1nc2scc(-c3cccs3)c2c(=O)[nH]1 (stereo not drawn)
inactive: growth inhibition [1] 1.81% | growth inhibition [2] 0.44% | viability increase [3] -3.6% | viability [7] 95.3% | inhibition [5] 1.77% | RAM network inhibition [6] 5.16%

Cc1cc(NC(=O)c2ccc3c(c2)C(=O)N(C2CCCCC2)C3=O)no1
inactive: growth inhibition [1] -4.59% | growth inhibition [2] -6.9% | viability increase [3] -6.76% | viability [7] 41.5% | RAM network inhibition [6] 3.39%

CCn1cc(C(=O)NC2CCCCCC2)c2cc(OC)c(OC)cc2c1=O
inactive: growth inhibition [1] -29.2% | growth inhibition [2] 1.87% | viability increase [3] -3.91% | viability [4] 76.3% | inhibition [5] 2.02% | RAM network inhibition [6] 4.11%

O=C(Cc1c(C(=O)O)[nH]c2ccccc12)Nc1ccc2c(c1)OCO2
inactive: growth inhibition [1] -7.96% | growth inhibition [2] -0.57% | viability increase [3] -2.23% | viability [7] 99.7% | inhibition [5] 0.445% | RAM network inhibition [6] 2.01%

Cc1ccc(-c2nc(=S)c3c(n2Cc2ccco2)CC(C)(C)OC3)cc1
inactive: growth inhibition [1] -13.2% | growth inhibition [2] 2.99% | viability increase [3] -2.16% | viability [4] 69.2% | inhibition [5] -0.945% | RAM network inhibition [6] 3.44%

CCc1ccc(-c2nc(CSCC(=O)N3CCN(c4ncccn4)CC3)c(C)o2)cc1
inactive: growth inhibition [1] -2.9% | growth inhibition [2] -2.11% | viability increase [3] -3.72% | viability [7] 52.6% | RAM network inhibition [6] 7.89%

COc1cc(-c2nnn(CC#N)n2)ccc1OCc1ccccc1
inactive: growth inhibition [1] -6.28% | growth inhibition [2] 9.63% | viability increase [3] 0.59% | viability [4] 94.5% | inhibition [5] 1.28% | RAM network inhibition [6] 1.51%

Cc1ccc2c(c1)c(C)c(C)n2CC(O)Cn1nnc2ccccc21 (stereo not drawn)
inactive: growth inhibition [1] -9.66% | growth inhibition [2] -5.1% | viability increase [3] -5.06% | viability [4] 82.3% | inhibition [5] 0.335% | RAM network inhibition [6] 2.28%

CCOc1ccc(-n2c(SCC(N)=O)nc3c(c2=O)SCC3)cc1
inactive: growth inhibition [1] -1.29% | growth inhibition [2] 8.27% | viability increase [3] -0.72% | viability [4] 98.2% | inhibition [5] 2.31% | RAM network inhibition [6] 7.32%

CCNC(=O)CN(C1CCCCC1)S(=O)(=O)c1ccc(F)cc1
inactive: growth inhibition [1] -8.23% | growth inhibition [2] -2.66% | viability increase [3] -2.01% | viability [7] 91% | inhibition [5] 3.43% | RAM network inhibition [6] -0.15%

c1ccc(-n2ncc3c2ncn2c(C4CCCCC4)nnc32)cc1
inactive: growth inhibition [1] -12.6% | growth inhibition [2] -6.54% | viability increase [3] 0.09% | viability [4] 96.1% | inhibition [5] 1.33% | RAM network inhibition [6] 2.45%

Cc1ccc(N(CC(=O)NCc2ccco2)S(=O)(=O)c2ccccc2)cc1
inactive: growth inhibition [1] -10.9% | growth inhibition [2] -7.57% | viability increase [3] -4.6% | viability [7] 87.2% | inhibition [5] 1.1% | RAM network inhibition [6] 1.9%
